Source: PubChem
In the library only some 3.6% were active in any assay of this set; here they are far more common.
GRIN3A LBD mod: binders of NR3A ligand-binding domain, primary screen, biophysical, differential scanning fluorimetry, uHTS. Glutamate receptor ionotropic, NMDA 3A (GRIN3A) ligand-binding domain. NR3A LBD differential scanning fluorimetry, Tm shift; 0% = protein alone, 100% = glycine-bound protein. Tm shift relative to glycine control, % at 25 µM. 2.5% of 340,000 active. AID 1259313, 2017;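 active means melting temperature shift of at least 10% of the positive control shift, at one fixed dose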
NadD block: inhibitors of S. aureus NadD, primary screen, biochemical, colorimetric, uHTS | 0.78% of 360,000 active | purified NadD enzyme, colorimetric absorbance read-out | AID 602399, 2012 | Nicotinate-nucleotide adenylyltransferase NadD (Staphylococcus aureus N315) | inhibition, % at 20 µM; in the data active means inhibition above about 26%
SENP1 inh: human SENP1 catalytic domain inhibitors, primary screen, biochemical, FRET, uHTS; Sentrin-specific protease 1 (Homo sapiens), Q9P0U3; inhibition, % at 10 µM; 0.21% of 360,000 active; recombinant SENP1 catalytic domain, CyPet-SUMO1-YPet FRET cleavage;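 active means inhibition at least 30% at 10 µM, raw YFP signal under a set limit, fluorescence ratio 0.5 to 1.5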
Target sequence (Q9P0U3 419-644 limits assumed): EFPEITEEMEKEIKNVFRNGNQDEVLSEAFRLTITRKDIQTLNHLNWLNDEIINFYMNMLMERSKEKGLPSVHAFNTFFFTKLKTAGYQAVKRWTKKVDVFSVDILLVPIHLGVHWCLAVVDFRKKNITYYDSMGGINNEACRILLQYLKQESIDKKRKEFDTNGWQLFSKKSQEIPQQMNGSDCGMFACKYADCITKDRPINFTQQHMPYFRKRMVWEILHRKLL
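Assay system: hSENP1 catalytic domain, recombinant. Amount: SENP1 enzyme, 20 pM final. Schedule: 50 min reaction, RT, dark. Technique: FRET, CFP and YFP emission. Control set: no-enzyme wells low, DMSO-plus-enzyme wells high control.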
UCH37 inh: inhibitors of human UCH37 deubiquitinase, primary screen, biochemical, Ub-AMC cleavage, fluorescence | Ubiquitin carboxyl-terminal hydrolase isozyme L5 (Homo sapiens), Q9Y5K5 | purified proteasome/UCH37 | inhibition, % (test concentration not listed) | 0.33% of 330,000 active | AID 588478, 2011;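 active means mean inhibition over replicate wells above about 20%, limit read from the data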
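Test system – human UCH37 enzyme supplied as purified proteasome complex · Incubation – 30 min preincubation with enzyme, 25 min cleavage at room temperature · Detection – AMC fluorescence from Ub-AMC cleavage, excitation 355 nm, emission 460 nm · Benchmarks – no-proteasome wells (full inhibition) and compound-free wells (no inhibition)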
ATG4B inhibitor: ATG4B protease inhibitors, primary screen, biochemical, fluorescence, uHTS; Cysteine protease ATG4B (Homo sapiens), Q9Y4P1; ATG4B cleavage of LC3-PLA2, NBD-HPC fluorescence, 1 h; inhibition, % at 8.33 µM; 0.51% of 340,000 active; AID 504462, 2011; in the data active means inhibition above about 40%
Target sequence (Q9Y4P1 whole entry, looked up): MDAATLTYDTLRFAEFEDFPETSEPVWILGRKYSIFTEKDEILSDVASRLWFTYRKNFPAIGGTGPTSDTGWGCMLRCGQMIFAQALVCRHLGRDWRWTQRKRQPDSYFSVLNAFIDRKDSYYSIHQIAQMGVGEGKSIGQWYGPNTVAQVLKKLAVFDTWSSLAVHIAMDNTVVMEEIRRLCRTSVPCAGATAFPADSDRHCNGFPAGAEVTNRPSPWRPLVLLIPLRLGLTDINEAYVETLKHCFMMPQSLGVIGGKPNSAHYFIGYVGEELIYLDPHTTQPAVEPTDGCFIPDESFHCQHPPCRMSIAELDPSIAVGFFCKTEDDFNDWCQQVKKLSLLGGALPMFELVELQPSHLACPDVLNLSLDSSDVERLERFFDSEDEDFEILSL
ATG4B confirm: ATG4B protease inhibitors, retest, confirmation, biochemical, fluorescence, single concentration; shares compounds with ATG4B inhibitor; ATG4B protease fluorescent substrate cleavage assay; inhibition, % at 8.33 µM; 92% of 320 active; in the data active means inhibition above about 39%
PLA2 counter: PLA2 enzyme inhibition, counter-screen for ATG4B inhibitor project, biochemical, single concentration, uHTS hits; shares compounds with ATG4B inhibitor; purified PLA2, NBD-C6-HPC fluorescence, 45 min; inhibition, % at 8.33 µM; 66% of 1,600 active; AID 588402, 2011; in the data active means inhibition above about 50%
UCH37 reconfirm: retest of human UCH37 deubiquitinase inhibitors, confirmation, biochemical, Ub-AMC cleavage rate, fluorescence | shares compounds with UCH37 inh | Proteasome-bound UCH37 | inhibition, % at 20 µM | 27% of 480 active;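 active means average inhibition over replicates above about 50%, so the earlier screening hit is confirmed, limit read from the data; inactive means the rest, counted as false positives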;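 further: based on cleavage rate fitted by regression over a 30 min kinetic read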
NadD inh conf: inhibitors of S. aureus NadD, confirmation, biochemical, colorimetric, single concentration | AID 624309, 2012 | 13% of 2,000 active | purified S. aureus NadD, colorimetric enzyme assay | inhibition, % at 20 µM | shares compounds with NadD block; in the data active means inhibition mostly above about 42%, no sharp cut-off; inactive means mostly below about 42%
SENP1 inh conf: human SENP1 catalytic domain inhibitors, confirmation, biochemical, FRET endpoint, single concentration | shares compounds with SENP1 inh | recombinant SENP1, CyPet-SUMO1-YPet FRET cleavage | inhibition, % at 10 µM | 34% of 520 active | AID 651678, 2012; in the data active means inhibition mostly above about 35%, no sharp cut-off; inactive means mostly below about 32%
SENP1 kin conf: human SENP1 catalytic domain inhibitors, confirmation, biochemical, kinetic FRET, single concentration; shares compounds with SENP1 inh; recombinant SENP1, CyPet-SUMO1-YPet FRET kinetic cleavage; inhibition, % at 10 µM; 26% of 520 active; AID 651690, 2012; in the data active means inhibition mostly above about 32%, no sharp cut-off; inactive means mostly below about 29%
Hits are given with their value; n = inactive; x = no result shown.

SMILES	GRIN3A LBD mod	NadD block	SENP1 inh	UCH37 inh	ATG4B inhibitor	UCH37 reconfirm	others
CC(=O)Oc1c(Br)cc(N(C(C)=O)S(=O)(=O)c2ccccc2)c2ccccc12	n	n	n	36	n	n
Cc1ccccc1NC1=C/C(=N\S(=O)(=O)c2cccs2)c2ccccc2C1=O	n	n	n	78	95	n
Cc1nc(N=C(N)NC(=O)N2c3ccccc3Sc3ccccc32)nc2ccccc12	x	x	x	n	x	x
CCCCCc1ccc(-c2cn(Cc3ccc(C)cc3)nn2)cc1	n	n	n	35	n	n
N#C/C(=C\c1ccc(-c2ccccc2[N+](=O)[O-])o1)C(=O)Nc1nc(-c2cccs2)cs1	12	34	n	n	67	x	PLA2 counter=76;NadD inh conf=n
C[C@]12CCC3C(CC[C@H]4CC(O)CC[C@]34C)C1CCC2=NO (some centres not stated)	x	x	x	n	x	x
C=CCN1C(=O)NC(c2ccc(OC)cc2)(C(F)(F)F)S/C1=C(\C#N)c1nnc(N2CCOCC2)n1-c1ccccc1 (configuration not stated)	n	n	n	n	n	x
CCOC(=O)/C(C#N)=C\C=C1C=CN(C)C=C1	n	n	n	x	n	n
COCc1c(C(=O)NN=Cc2cccc3ccccc23)nnn1-c1nonc1N	x	x	x	n	x	x
O=C(C1=C(Nc2ccccc2)c2ccccc2S(=O)(=O)N1)c1ccccc1	n	n	49	x	74	x	PLA2 counter=83;SENP1 inh conf=n;SENP1 kin conf=n
O=C(NN=Cc1oc(O)c2ccccc12)c1ccccc1	x	x	x	n	x	x
O=C1CCCC(=NNC(=O)c2ccc(NS(=O)(=O)c3cccs3)cc2)C1	x	x	x	n	x	x
Cc1ccc(-n2c(O)c(C=Nc3ccccc3-c3n[nH]c(=S)[nH]c3=O)c3ccccc3c2=O)c(C)c1	n	32	n	n	43	x	ATG4B confirm=65;PLA2 counter=n;NadD inh conf=n
CN(c1ccccc1)c1ccc(C=NN2CCOCC2)cc1	x	x	x	n	x	x
O=[N+]([O-])c1ccc(O)c(C=NNc2ccc(S(=O)(=O)O)cc2)c1	n	n	n	25	n	n
CC1Cc2ccccc2N1C(=O)CON=Cc1ccc(OC(F)F)cc1 (configuration not stated)	x	x	x	n	x	x
O=C1CCCC2=C1C(c1ccc3c(c1)OCO3)c1c([nH]n(-c3ccccc3)c1=O)N2 (configuration not stated)	n	n	n	32	n	n
CC(C)c1ccc2nc3sc(C(=O)N4CCc5ccccc5C4)c(N)c3cc2c1	n	n	61	n	52	x	ATG4B confirm=54;PLA2 counter=n;SENP1 inh conf=81;SENP1 kin conf=51
O=C1NC(=S)S/C1=C\C=C\c1ccc([N+](=O)[O-])o1	n	n	n	28	n	n
CC1(C)CN=c2sc(=Cc3ccc(Cl)cc3)c(=O)n2C1	x	x	x	n	x	x
COc1ccc(S(=O)(=O)N2CCOCC2)cc1NC(=O)COC(=O)c1ccc([N+](=O)[O-])s1	n	n	n	62	n	n
NC(=S)n1[nH]c(-c2ccccc2)c(N=Nc2ccccc2C(=O)N2CCOCC2)c1=O	n	n	n	54	n	n
CC(=NNC(=O)COc1ccc2ccccc2c1)c1cccs1	x	x	x	n	x	x
COC(=O)c1ccc(-c2ccc(C=NNC(=O)Cc3nnc(N)s3)o2)cc1	x	x	x	n	x	x
CC(=O)Nc1ccc2nc(-c3cccnc3)[nH]c2c1	n	n	n	n	n	x
SMILES	GRIN3A LBD mod	NadD block	SENP1 inh	UCH37 inh	ATG4B inhibitor	UCH37 reconfirm	others
O=[N+]([O-])c1ccc(N/N=C/c2sc(N3CCOCC3)nc2-c2ccccc2)c(S(=O)(=O)Nc2ccccc2Cl)c1	n	75	n	x	62	x	PLA2 counter=n;NadD inh conf=n
O=C(NN=CCCc1ccccc1)C1CCCCC1	x	x	x	n	x	x
CCC1CCCC1=NNC(=O)c1ccoc1C (configuration not stated)	x	x	x	n	x	x
CCOc1cc(C=NO)cc(Cl)c1OCC	x	x	x	n	x	x
CCc1cccc(CC)c1-n1c(SCC(=O)N2CCc3ccccc3C2)nnc1-c1cccnc1	n	n	37	n	68	x	PLA2 counter=63;SENP1 inh conf=n;SENP1 kin conf=n
CNC(=S)NN=C(C)c1ccc(C)c(C)c1	x	x	x	n	x	x
CC1=C(C(=O)OCc2ccccc2)C(c2ccccc2Cl)NC(=O)N1CCCC(=O)O (configuration not stated)	n	n	n	41	n	n
Cc1cccn2c(=O)c(C=NO)c(N3CCCCC3)nc12	x	x	x	n	x	x
COc1ccc(-c2cn[nH]c2-c2ccc(OCc3ccccc3)cc2O)cc1OC	n	n	n	n	n	x
CN(C)c1ccc(/C=C/c2ccc3ccccc3[n+]2C)cc1	n	n	n	25	n	n
CCN(C)c1ccc(C=Nn2nnnc2N)cc1	x	x	x	n	x	x
O=C1C(Nc2ccccc2)=CC(=NS(=O)(=O)c2cccs2)c2ccccc21	x	x	x	78	x	n
